Bioassay records from PubChem.
Most compounds without a hit are left out; they make up all but 4.3% or so of the library.
MC4R barr agon – MC4R agonists recruiting beta-arrestin, primary screen, cell-based, luminescence, agonist arm of biased-ligand search; AID 540308, 2011; 360,000 compounds, 0.98% hits; U2OS MC4R beta-arrestin complementation; percent of melanotan II response, DMSO zero; activation, % at 8.9 µM;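 active = activation above a per-plate cutoff, the mean activation of sample wells on that plate plus 3 SD, cut at about 8% in these data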
TAAR1 antagonist – human TAAR1 antagonists, primary screen, Fluo-8 calcium fluorescence, CHO RD-HGA16 cells; inhibition, % at 3 µM; Trace amine-associated receptor 1 (Homo sapiens), Q96RJ0; 360,000 compounds, 1.5% hits; AID 624466, 2012; antagonist;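 active = inhibition above a per-plate cutoff, the mean inhibition of test compounds on that plate plus 3 SD, cut at about 49% in these data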;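 note: 0% = DMSO plus EC80 beta-PEA response and 100% = DMSO alone without agonist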
Target sequence (Q96RJ0 whole entry, looked up): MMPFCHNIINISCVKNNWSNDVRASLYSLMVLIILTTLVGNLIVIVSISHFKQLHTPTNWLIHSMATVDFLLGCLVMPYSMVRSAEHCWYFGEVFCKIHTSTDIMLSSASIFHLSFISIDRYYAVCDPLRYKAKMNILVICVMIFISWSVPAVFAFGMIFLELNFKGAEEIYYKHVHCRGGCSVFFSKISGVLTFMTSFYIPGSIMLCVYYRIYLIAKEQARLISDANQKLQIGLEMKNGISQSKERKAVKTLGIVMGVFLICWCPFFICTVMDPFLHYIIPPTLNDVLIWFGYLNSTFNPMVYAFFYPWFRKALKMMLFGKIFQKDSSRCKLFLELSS
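System: RD-HGA16 CHO cells with stable hTAAR1 and Gα16 | Probe or stimulus: EC80 β-phenethylamine stimulus | Dosing: 3 µM, single point | Times: Dye loading 75 min at 37 °C, then 30 min room temperature | Measured by: Fluo-8 calcium-sensitive fluorescence | Read-out basis: % inhibition of agonist calcium response | Replicates: n of 1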
MC4R antagonist – MC4R antagonists of cAMP signaling, primary screen, cell-based, TR-FRET, antagonist arm of biased-ligand search; MC4R-expressing cells, MTII-stimulated cAMP, LANCE TR-FRET; inhibition, % at 6.5 µM; 360,000 compounds, 0.48% hits;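 active = inhibition above its plate's cutoff, the mean of tested wells on that plate plus 3 SD, cut at about 29% in these data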;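 note: 0% = Melanotan II alone and 100% = Melanotan II plus saturating MCL0020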
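System: U2OS-MC4R stable cell line; Technique: Eu-cAMP/anti-cAMP TR-FRET, emission 671 nm; Repeats: single well per compound; Also added: Melanotan II; Dosing: one concentration, 6.5 µM nominal; Schedule: 30-min compound, 1-h challenge, 1-h detection, room temperature.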
B2AR ag – beta2AR agonists driving receptor internalization, primary screen, cell-based, FAP fluorogen, flow cytometry. 340,000 compounds, 0.43% hits. Am2.2-beta2AR cells. response, % (test concentration not listed). Beta-2 adrenergic receptor (Homo sapiens), P07550;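 active = response above a set limit, near 3 SD of response in nonfluorescent compounds, cut at about 42% in these data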
Target sequence (P07550 whole entry, looked up): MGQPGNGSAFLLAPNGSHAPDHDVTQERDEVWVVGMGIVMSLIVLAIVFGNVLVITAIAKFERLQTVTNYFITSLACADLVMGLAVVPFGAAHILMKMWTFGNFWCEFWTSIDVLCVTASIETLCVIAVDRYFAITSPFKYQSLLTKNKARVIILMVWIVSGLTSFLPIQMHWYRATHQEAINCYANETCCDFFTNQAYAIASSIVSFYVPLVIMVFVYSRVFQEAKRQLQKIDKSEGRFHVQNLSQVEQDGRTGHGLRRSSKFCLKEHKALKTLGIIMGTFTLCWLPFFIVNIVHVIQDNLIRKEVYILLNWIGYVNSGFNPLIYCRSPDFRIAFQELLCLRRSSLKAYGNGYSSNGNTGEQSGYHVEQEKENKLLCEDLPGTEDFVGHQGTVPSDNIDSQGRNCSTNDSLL
HTR2A ag – mouse Htr2a agonists via beta-arrestin recruitment, primary screen, cell-based, luminescence | 360,000 compounds, 0.66% hits | CHO-K1 mHTR2A beta-arrestin complementation; percent of 30 µM serotonin response | activation, % at 7.6 µM;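 active = activation above a run cutoff, the mean activation of all tested compounds plus 3 SD, cut at about 14% in these data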;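 note: 0% = plate median of compound wells and 100% = 30 µM serotonin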
TAAR1 agonist – human TAAR1 agonists, primary screen, Fluo-8 calcium fluorescence, CHO RD-HGA16 cells | AID 624467, 2012 | 360,000 compounds, 0.99% hits | Trace amine-associated receptor 1 (Homo sapiens), Q96RJ0 | vehicle wells 0%, saturating PEA agonist 100% | activation, % at 3 µM;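 active = activation above the mean activation of all test compounds in the run plus 3 SD, cut at about 38% in these data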
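System: CHO-derived RD-HGA16 cells with stable Gα16 and human TAAR1 / Times: 17-24 h plating, Fluo-8 75 min 37 °C, 30 min RT / Technique: calcium-sensitive Fluo-8 signal, excitation 470-495, emission 515-575 nm / Measure: % activation relative to PEA EC100 response / Benchmarks: DMSO and PEA EC100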
U2OS cAMP counter – nonselective cAMP signaling inhibitors, parental cells, counter-screen for MC4R biased antagonist project, cell-based, TR-FRET, U2OS, forskolin, triplicate; shares compounds with MC4R antagonist; AID 602193, 2012; LANCE TR-FRET; 1,600 compounds, 26% hits; inhibition, % at 6.5 µM;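 active = mean inhibition over triplicates above the low-control well mean plus 3 SD, set per campaign, cut at about 13% in these data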;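 note: signal is single emission at 671 nm which falls as cellular cAMP rises; 0% = forskolin-stimulated wells and 100% = buffer without forskolin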
MC4R cAMP antag – MC4R cAMP antagonists, retest, confirmation, cell-based, TR-FRET; shares compounds with MC4R antagonist; inhibition, % at 6.5 µM; MC4R-expressing cells, MTII-stimulated cAMP; AID 602195, 2012; 1,600 compounds, 27% hits; in the data active = inhibition above about 29%;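 note: 0% = agonist stimulated wells alone and 100% = agonist stimulated wells plus saturating reference antagonist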
* = called active by the depositor.

Results for O=C(c1ccc([N+](=O)[O-])cc1)N(Cc1ccc(Br)cc1)N1C(=O)CCCC1=O ?
MC4R barr agon: 9.1*; TAAR1 antagonist: 1.8; MC4R antagonist: 43.8*; B2AR ag: -12.3; HTR2A ag: 1.6; TAAR1 agonist: 1.6; U2OS cAMP counter: 17.1*; MC4R cAMP antag: 12.0

Results for COc1cccc2cc(C(=O)C3=C(O)C(=O)N(Cc4ccco4)C3c3cccnc3)oc12 (centres undefined) ?
MC4R barr agon: -0.5; MC4R antagonist: 28.7*; B2AR ag: -1.0; HTR2A ag: 12.6; U2OS cAMP counter: 26.9*; MC4R cAMP antag: 44.5*

How did O=C(N[C@H](Cc1ccccc1)C(=O)N1CCN(c2ncccn2)CC1)[C@H]1O[C@@H](n2ccc(=O)[nH]c2=O)[C@H](O)[C@@H]1O do in these assays?
TAAR1 antagonist: -12.2; TAAR1 agonist: 0.3

Results for CCOc1ccccc1C(=O)N/N=C/c1ccoc1 ?
MC4R barr agon: -2.6; TAAR1 antagonist: -4.2; MC4R antagonist: -6.8; B2AR ag: -12.2; HTR2A ag: -3.2; TAAR1 agonist: 2.1

How did CN(/N=C/c1cc(Cl)cc(Cl)c1O)c1c(Cl)cccc1[N+](=O)[O-] do in these assays?
MC4R barr agon: -0.4; TAAR1 antagonist: -31.9; MC4R antagonist: 29.7*; B2AR ag: 16.0; HTR2A ag: -6.7; TAAR1 agonist: -1.1; U2OS cAMP counter: -3.9; MC4R cAMP antag: 11.7

What do the screens show for `Cc1cc(C(=O)COc2ccccc2Cl)c(C)n1-c1ccc2c(c1)OCO2`?
MC4R barr agon: -1.1; TAAR1 antagonist: 4.3; MC4R antagonist: 3.8; B2AR ag: -1.8; HTR2A ag: -5.5; TAAR1 agonist: -1.0

How did CCCc1c(-c2cccc(Br)c2)ncn1CCc1ccccc1OC do in these assays?
TAAR1 antagonist: 33.4; TAAR1 agonist: 20.3

How did O=C(COC(=O)CNC(=O)c1ccc2c(c1)OCO2)Nc1ncc(Cl)cc1Cl do in these assays?
MC4R barr agon: -2.4; TAAR1 antagonist: -11.6; MC4R antagonist: 29.5*; B2AR ag: 6.2; HTR2A ag: 3.4; TAAR1 agonist: 4.1; U2OS cAMP counter: 14.1*; MC4R cAMP antag: 23.5

How did CC(OC(=O)Cn1cnc2c1c(=O)n(C)c(=O)n2C)C(=O)NC(C)c1ccc(Cl)cc1Cl (centres undefined) do in these assays?
MC4R barr agon: -4.5; TAAR1 antagonist: 0.9; MC4R antagonist: 35.7*; B2AR ag: -0.6; HTR2A ag: -4.1; TAAR1 agonist: 6.5; U2OS cAMP counter: 12.3; MC4R cAMP antag: 11.9

How did CCN(CC)S(=O)(=O)c1ccc(NC(=O)COC(=O)c2cc(S(=O)(=O)Nc3ccc(OC)cc3)ccc2O)cc1 do in these assays?
MC4R barr agon: 0.6; TAAR1 antagonist: 1.2; MC4R antagonist: 32.3*; B2AR ag: 4.5; HTR2A ag: -5.7; TAAR1 agonist: 2.6; U2OS cAMP counter: 1.1; MC4R cAMP antag: 4.3

What do the screens show for `COc1cccc(NC(=S)NCc2ccccc2)c1`?
MC4R barr agon: -1.8; TAAR1 antagonist: 16.0; MC4R antagonist: 6.2; B2AR ag: -2.7; HTR2A ag: -2.0; TAAR1 agonist: -1.1

How did O=C(C[C@@H]1C=C[C@@H](NC(=O)c2cccnc2)[C@@H](CO)O1)NCc1ccncn1 do in these assays?
TAAR1 antagonist: -6.4; HTR2A ag: -1.2; TAAR1 agonist: 1.5

What do the screens show for `O=C(NCCN1CCCC(O)C1)c1cc(COc2cccc(C(F)(F)F)c2)on1` (centres undefined)?
MC4R barr agon: 1.0; TAAR1 antagonist: -21.9; MC4R antagonist: 11.2; HTR2A ag: -5.0; TAAR1 agonist: 4.1

What do the screens show for `CCc1cccc2c(C(=O)COC(=O)C3=NNC(=O)CC3)c[nH]c12`?
MC4R barr agon: 5.7; TAAR1 antagonist: 7.2; MC4R antagonist: 2.5; B2AR ag: 7.5; HTR2A ag: -1.3; TAAR1 agonist: 7.0

How did CCO[C@@H]1OC(C(=O)O)=C[C@H](c2cn(C(C)=O)c3ccccc23)[C@H]1CCCO do in these assays?
MC4R barr agon: 0.4; TAAR1 antagonist: 0.2; MC4R antagonist: -0.6; B2AR ag: -1.5; HTR2A ag: 1.3; TAAR1 agonist: 13.7

Results for Cc1ccc2nc(-c3ccc(NC(=S)NC(=O)C(C)C)cc3)sc2c1 ?
MC4R barr agon: 1.8; TAAR1 antagonist: -1.7; MC4R antagonist: 46.7*; B2AR ag: 8.3; HTR2A ag: 4.5; TAAR1 agonist: 3.5; U2OS cAMP counter: 5.5; MC4R cAMP antag: 18.7

What do the screens show for `O=C(COC(=O)CNS(=O)(=O)c1ccc(F)c(F)c1F)Nc1ccc(OC(F)F)cc1`?
MC4R barr agon: -2.8; TAAR1 antagonist: 6.9; MC4R antagonist: 28.8*; B2AR ag: -0.2; HTR2A ag: 1.3; TAAR1 agonist: 2.8; U2OS cAMP counter: 8.7; MC4R cAMP antag: 17.8

How did O=C(O)c1ccc(/C=N/Nc2nnnn2-c2ccccc2)cc1 do in these assays?
MC4R barr agon: 2.4; TAAR1 antagonist: 0.6; MC4R antagonist: 15.2; B2AR ag: -1.4; HTR2A ag: -1.4; TAAR1 agonist: 1.2

What do the screens show for `COc1cc(-c2nnc(Sc3ccc(C(F)(F)F)cc3[N+](=O)[O-])o2)cc(OC)c1OC`?
MC4R barr agon: -0.4; TAAR1 antagonist: -1.0; MC4R antagonist: 28.6*; B2AR ag: -7.7; HTR2A ag: -4.7; TAAR1 agonist: 9.2; U2OS cAMP counter: 1.8; MC4R cAMP antag: 5.2

What do the screens show for `CCCS(=O)(=O)N1CCCC(C(=O)c2ccccc2OC)C1` (centres undefined)?
MC4R barr agon: -3.9; TAAR1 antagonist: -18.3; MC4R antagonist: -3.4; B2AR ag: 5.2; HTR2A ag: -2.6; TAAR1 agonist: 7.0

Results for CN(CCC#N)C(=O)COC(=O)c1ccccc1C(=O)c1ccc(Cl)c([N+](=O)[O-])c1 ?
MC4R barr agon: -4.3; TAAR1 antagonist: 11.9; MC4R antagonist: 33.5*; B2AR ag: 25.2; HTR2A ag: -1.7; TAAR1 agonist: -0.1; U2OS cAMP counter: 23.6*; MC4R cAMP antag: 4.7
